Each structure is given as a SMILES string. pIC50: −log10 of the molar value.

Consider nine compounds from ChEMBL document CHEMBL4266056, “Discovery and Pharmacology of a Novel Somatostatin Subtype 5 (SSTR5) Antagonist: Synergy with DPP-4 Inhibition” (ACS Med Chem Lett, 2018).

Series [1] addresses T1, Somatostatin receptor type 5 (Mus musculus, UniProt O08858).
T1 sequence (O08858 whole entry): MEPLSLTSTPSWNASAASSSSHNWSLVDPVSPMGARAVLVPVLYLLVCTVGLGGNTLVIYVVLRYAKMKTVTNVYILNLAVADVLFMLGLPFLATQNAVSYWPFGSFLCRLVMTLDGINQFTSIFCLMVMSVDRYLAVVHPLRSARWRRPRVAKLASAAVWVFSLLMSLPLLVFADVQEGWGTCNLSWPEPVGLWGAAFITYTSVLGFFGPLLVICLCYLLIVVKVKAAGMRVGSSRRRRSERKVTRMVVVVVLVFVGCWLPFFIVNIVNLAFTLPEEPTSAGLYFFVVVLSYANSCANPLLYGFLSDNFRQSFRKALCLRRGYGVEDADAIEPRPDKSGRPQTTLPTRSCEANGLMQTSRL
Nature of the series: Displacement of (3-125I-Tyr11)-SRIF-28 from mouse SSTR5 expressed in CHO-K1 cell membranes by filtration binding assay.

Series [2] concerns the target T2, Somatostatin receptor type 5 (Homo sapiens, UniProt P35346). Nature of the series: Antagonist activity at human SSTR5 expressed in CHO-K1 cell membranes assessed as reduction in SST-28-induced inhibition of forskolin-stimulated cAMP accumulation by LANCE assay. In kind it is functional, cell-based. (In general: cAMP levels reflect the balance of adenylyl cyclase and phosphodiesterase activity.)

The target in series [3] is T2, Somatostatin receptor type 5. Nature of the series: Displacement of (3-125I-Tyr11)-SRIF-28 from human SSTR5 expressed in CHO-K1 cell membranes by filtration binding assay.
In series [4] the test system is Mus musculus. Nature of the series: Drug uptake in mouse whole blood at 30 mg/kg, po measured at […].
Series [5] is described as follows: Oral bioavailability in mouse. In kind it is ADME, organism-based. Particulars: in vivo.
The target in series [6] is T1, Somatostatin receptor type 5. Nature of the series: Antagonist activity at mouse SSTR5 expressed in CHO-K1 cell membranes assessed as reduction in SST-28-induced inhibition of forskolin-stimulated cAMP accumulation by LANCE assay. In kind it is functional, cell-based.
Series [7] addresses Voltage-gated inwardly rectifying potassium channel KCNH2 (Homo sapiens, UniProt Q12809). Nature of the series: Inhibition of MK-499 binding to human ERG.
Series [8] concerns Mus musculus. Nature of the series: Antidiabetic activity in HFD fed C57BL/6N mouse assessed as decrease in blood glucose AUC at 30 mg/kg administered as single oral dose pretreated for 60 mins followed by glucose challenge measured after 120 mins by OGTT. In kind it is functional. Further details: scale not given: the % may be the effect or the level left. A digest of the protocol:
(§1)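 Male C57BL/6 mice were fed HFD (D12492) for 21 days, n=3. Compound was given orally 1 h before an oral glucose load, and blood glucose was followed over 0-120 min. Read-out is the decrease in glucose AUC versus vehicle.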

Series [9] addresses Somatostatin receptor type 3 (Homo sapiens, UniProt P32745). Nature of the series: Antagonist activity at human SSTR3 expressed in CHO-K1 cell membranes. In kind it is functional, cell-based. A digest of the protocol: (§2)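 Counter-screen by filtration membrane binding: competitive displacement of radiolabeled SST-28 from cell membranes expressing human SSTR1, SSTR2, SSTR3 or SSTR4. The IC50 is the mean of at least duplicate experiments within a maximal threefold range.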

The test system of series [10] is Mus musculus. Nature of the series: Antidiabetic activity in HFD fed C57BL/6N mouse assessed as decrease in blood glucose AUC at 10 mg/kg administered as single oral dose pretreated for 60 mins followed by glucose challenge measured after 120 mins by OGTT. In kind it is functional. On the set-up: scale not given: the % may be the effect or the level left. A digest of the protocol: as §1

Series [11] addresses Somatostatin receptor type 1 (Homo sapiens, UniProt P30872). Nature of the series: Antagonist activity at human SSTR1 expressed in CHO-K1 cell membranes. In kind it is functional, cell-based. Summed up:
as §2

Series [12] is described as follows: Half life in mouse. In kind it is ADME, organism-based. The note with it: in vivo.

Chain of Voltage-gated inwardly rectifying potassium channel KCNH2 (Q12809 whole entry): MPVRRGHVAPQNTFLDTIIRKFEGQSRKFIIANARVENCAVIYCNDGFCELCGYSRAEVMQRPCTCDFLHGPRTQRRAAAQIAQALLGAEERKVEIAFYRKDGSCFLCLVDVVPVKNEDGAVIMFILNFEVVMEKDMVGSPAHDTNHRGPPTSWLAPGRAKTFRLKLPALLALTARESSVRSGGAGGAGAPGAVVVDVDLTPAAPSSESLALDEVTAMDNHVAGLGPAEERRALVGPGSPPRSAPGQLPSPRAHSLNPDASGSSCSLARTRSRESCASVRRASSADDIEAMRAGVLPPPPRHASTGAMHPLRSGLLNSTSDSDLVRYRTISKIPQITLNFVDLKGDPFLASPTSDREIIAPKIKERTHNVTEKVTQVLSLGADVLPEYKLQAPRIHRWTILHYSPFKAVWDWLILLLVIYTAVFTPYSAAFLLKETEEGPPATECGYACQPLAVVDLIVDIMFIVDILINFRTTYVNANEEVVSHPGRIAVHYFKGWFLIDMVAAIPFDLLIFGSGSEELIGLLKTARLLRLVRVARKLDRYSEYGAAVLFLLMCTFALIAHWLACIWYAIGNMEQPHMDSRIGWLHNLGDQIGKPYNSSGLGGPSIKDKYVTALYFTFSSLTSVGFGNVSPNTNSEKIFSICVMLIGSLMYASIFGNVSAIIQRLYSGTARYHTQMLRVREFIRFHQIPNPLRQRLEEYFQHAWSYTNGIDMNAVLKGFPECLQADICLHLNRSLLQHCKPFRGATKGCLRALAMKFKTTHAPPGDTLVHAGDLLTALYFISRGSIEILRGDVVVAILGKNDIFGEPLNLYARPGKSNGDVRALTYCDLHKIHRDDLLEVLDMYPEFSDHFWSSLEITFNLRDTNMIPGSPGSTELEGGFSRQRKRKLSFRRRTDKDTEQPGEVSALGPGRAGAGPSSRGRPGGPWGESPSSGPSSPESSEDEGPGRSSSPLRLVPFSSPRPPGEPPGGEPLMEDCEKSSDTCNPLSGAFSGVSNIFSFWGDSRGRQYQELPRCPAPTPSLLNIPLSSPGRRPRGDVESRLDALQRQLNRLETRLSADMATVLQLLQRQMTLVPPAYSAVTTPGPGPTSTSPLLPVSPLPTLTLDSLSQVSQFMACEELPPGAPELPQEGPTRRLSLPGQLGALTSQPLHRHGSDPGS
T2 sequence (P35346 whole entry): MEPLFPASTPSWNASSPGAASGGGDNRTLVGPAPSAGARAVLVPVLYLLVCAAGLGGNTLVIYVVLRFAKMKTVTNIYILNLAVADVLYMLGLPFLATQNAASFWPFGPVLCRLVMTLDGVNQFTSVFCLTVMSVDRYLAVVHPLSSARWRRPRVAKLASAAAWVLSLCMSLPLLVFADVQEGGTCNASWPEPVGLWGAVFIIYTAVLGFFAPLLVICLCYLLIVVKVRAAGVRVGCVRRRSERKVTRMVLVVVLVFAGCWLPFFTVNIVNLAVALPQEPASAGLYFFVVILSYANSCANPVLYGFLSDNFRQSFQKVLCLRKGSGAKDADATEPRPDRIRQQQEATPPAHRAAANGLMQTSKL
Chain of Somatostatin receptor type 1 (P30872 whole entry): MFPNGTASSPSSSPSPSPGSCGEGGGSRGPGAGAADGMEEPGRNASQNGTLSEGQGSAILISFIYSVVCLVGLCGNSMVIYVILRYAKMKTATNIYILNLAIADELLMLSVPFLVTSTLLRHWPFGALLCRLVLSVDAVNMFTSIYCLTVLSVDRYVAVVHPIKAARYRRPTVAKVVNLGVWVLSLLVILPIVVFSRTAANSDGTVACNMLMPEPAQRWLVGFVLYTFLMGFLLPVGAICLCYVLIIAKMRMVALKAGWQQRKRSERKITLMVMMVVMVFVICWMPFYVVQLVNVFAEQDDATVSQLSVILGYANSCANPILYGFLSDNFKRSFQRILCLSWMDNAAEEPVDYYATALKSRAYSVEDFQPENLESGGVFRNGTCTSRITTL
Chain of Somatostatin receptor type 3 (P32745 whole entry): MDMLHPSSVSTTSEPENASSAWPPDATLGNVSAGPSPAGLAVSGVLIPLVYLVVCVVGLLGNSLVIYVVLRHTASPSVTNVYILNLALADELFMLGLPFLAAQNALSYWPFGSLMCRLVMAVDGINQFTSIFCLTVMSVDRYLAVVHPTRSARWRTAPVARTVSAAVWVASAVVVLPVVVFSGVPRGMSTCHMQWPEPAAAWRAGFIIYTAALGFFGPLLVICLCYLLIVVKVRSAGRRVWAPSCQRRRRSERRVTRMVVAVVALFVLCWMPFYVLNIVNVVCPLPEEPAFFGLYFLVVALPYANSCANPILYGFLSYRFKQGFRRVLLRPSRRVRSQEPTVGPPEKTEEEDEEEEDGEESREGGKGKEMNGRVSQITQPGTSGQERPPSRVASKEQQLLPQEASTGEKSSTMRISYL

Consider `CCOc1cc(CN2CCC(Oc3nccc(Cl)n3)CC2)cc(OCC)c1-c1ccc(F)cc1`, for which the pIC50 (commonly −log10 of the IC50, conventionally taken in molar units) in series [1] was 7.89; in [2], 7.14; in series [3] it was 7.68.

As to `CCOc1cc(CN2CCC(C3CCN(S(=O)(=O)c4ccccc4)CC3)CC2)cc(OCC)c1-c1ccc(F)cc1`, the pIC50 in series [1] is 9.10; in [2], 8.07; in series [6], 7.55; in series [3], 9.15; in [7] it was 6.66. Moreover, in the series with Mus musculus [4], the concentration at […] is 92 nM. Further, the bioavailability – broadly, the share of a dose that reaches the circulation, judged against a reference dose that is usually intravenous – in series [5] worked out at 13%. Besides, the Activity in the series with Mus musculus [8] turned out to be 60%.

`CCOc1cc(CN2CCC3(CC2)NC(=O)NC3=O)cc(OCC)c1-c1ccc(F)cc1`: the pIC50 in series [1] is 7.49; in series [2], 6.96; in series [6], 8.13; in [3], 7.08; in [7], 4.60. The concentration at […] in the series with Mus musculus [4] is 460 nM. Besides, in the series with Mus musculus [8], the Activity worked out at 54%.

`CCOc1cc(CN2CCC(c3ncc(-c4ccc(F)cc4)[nH]3)CC2)cc(OCC)c1-c1ccc(F)cc1`: the pIC50 was 8.57 in [1]; 6.61 in series [2]; 7.01 in series [6]; 8.12 in series [3]; 6.59 in [7]; 6.92 in series [9].

On to `CCOc1cc(CN2CCC(COc3cccc4cccnc34)CC2)cc(OCC)c1-c1ccc(F)cc1`, for which the pIC50 in series [1] was 9.22; in series [2], 7.17; in series [6], 8.15; in [3], 8.54; in [7], 6.68.

For `CCOc1cc(CN2CCC3(CC2)CC(Cc2ccc(F)cc2)C(=O)O3)cc(OCC)c1-c1ccc(F)cc1` (racemic), the pIC50 is 8.60 in [1], 7.17 in series [2] and 8.80 in series [3].

Consider `CCOc1cc(CN2CCC3(CC2)CCN(S(=O)(=O)c2cccnc2)CC3)cc(OCC)c1-c1ccc(F)cc1`, for which the pIC50 in series [2] is 7.59; in [3], 7.89; in series [7] it was 6.68.

With `CCOc1cc(CN2CCC(NC(=O)c3cncc(C)c3)CC2)cc(OCC)c1-c1ccc(F)cc1`, the pIC50 is 9.00 in series [1]; greater than 6.52 in series [11]; 8.51 in series [2]; 8.57 in series [6]; 8.89 in series [3]; 5.77 in series [7]. Also, in the series with Mus musculus [10], the Activity is reported as 87%.

Turning to `CCOc1cc(CN2CC[C@H]3C(Nc4nc5ccc(C(=O)O)cc5o4)CC[C@H]32)cc(OCC)c1-c1ccc(F)cc1` (relative stereo), the pIC50 in series [1] was 7.80; in [11] it was 5.22; in series [2] it was 8.35; in [6], 8.21; in series [3] it was 8.60; in series [7], 4.82. Further, the concentration at […] with Mus musculus [4] turned out to be 760 nM. Moreover, the bioavailability in series [5] is 48%. Also, in the series with Mus musculus [8], the Activity worked out at 56%. Besides, the half-life (in general, how long it takes for the measured level to halve) in [12] is 1.7 h.
